Legend:
[1] = system: Staphylococcus epidermidis; test: (§1) Minimum concentration required to prevent the growth of multiply resistant Staphylococcus epidermidis (MRSE) coag.-neg. Staph. A0244; assay type: functional
How it was run: (§2)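 Agar dilution susceptibility testing per NCCLS guidelines against resistant clinical isolates, with nonresistant ATCC stock strains run as controls. Plates were read at 19–24 h of incubation. MIC reported in µg/mL.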

[2] = system: Enterococcus faecalis; test: Minimum concentration required to prevent the growth of vancomycin resistant (VanA) Enterococcus faecalis strain A0402; assay type: functional; how it was run: as §2
[3] = system: Staphylococcus epidermidis; test: Minimum concentration required to prevent the growth of multiply resistant Staphylococcus epidermidis (MRSE) coag.-neg. Staph. A0245; assay type: functional; how it was run: as §2
[4] = system: Pseudomonas aeruginosa; test: Minimum concentration required to prevent the growth of Pseudomonas aeruginosa strain 28245; assay type: functional
How it was run: (§3)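 Agar dilution susceptibility testing per NCCLS guidelines, covering clinical isolates (including resistant phenotypes) and nonresistant ATCC stock strains as controls. Plates read after 19–24 h of incubation. MIC reported in μg/mL.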

[5] = system: Escherichia coli; test: Minimum concentration required to prevent the growth of nonresistant stock Escherichia coli strain 25922 from American Type Culture Collection (ATCC); assay type: functional; conditions: ATCC25922; how it was run: as §3
[6] = system: Enterococcus faecalis; test: Minimum concentration required to prevent the growth of high level gentamicin and beta- lactamase resistant (HLGR, BLA+) Enterococcus faecalis strain A0090; assay type: functional; how it was run: as §2
[7] = system: Enterococcus faecalis; test: Minimum concentration required to prevent the growth of nonresistant stock strain Enterococcus faecalis 51299 from American Type Culture Collection (ATCC); assay type: functional; how it was run: as §2
[8] = system: Staphylococcus epidermidis; test: Minimum concentration required to prevent the growth of multiply resistant Staphylococcus epidermidis (MRSE) and cipro resistant (Cipro-R) coag.-neg. Staph. A0247
[9] = system: Klebsiella pneumoniae; test: Minimum concentration required to prevent the growth of cipro resistant (Cipro-I) Klebsiella pneumoniae strain AM; assay type: functional; how it was run: as §2
[10] = system: Enterococcus faecium; test: Minimum concentration required to prevent the growth of vancomycin resistant (VanB) Enterococcus faecium strain A0803; assay type: functional; how it was run: as §2
[11] = system: Escherichia coli; test: Minimum concentration required to prevent the growth of cipro resistant (Cipro-R) Escherichia coli strain A3529; assay type: functional; how it was run: as §3
[12] = system: Escherichia coli; test: Minimum concentration required to prevent the growth of cipro resistant (Cipro-R) Escherichia coli strain AA; assay type: functional; how it was run: as §3
[13] = system: Staphylococcus epidermidis; test: Minimum concentration required to prevent the growth of multiply resistant Staphylococcus epidermidis (MRSE) and cipro resistant (Cipro-R) coag.-neg. Staph. A0248; assay type: functional; how it was run: as §2
[14] = system: Listeria monocytogenes; test: Minimum concentration required to prevent the growth of Listeria monocytogenes strain A0183; assay type: functional; how it was run: as §3
[15] = system: Enterococcus faecalis; test: Minimum concentration required to prevent the growth of vancomycin resistant (VanB) Enterococcus faecalis strain A1081; assay type: functional; how it was run: as §2
[16] = system: Staphylococcus aureus; test: Minimum concentration required to prevent the growth of multiply resistant (MRSA) and cipro resistant (Cipro-R) Staphylococcus aureus strain A2043; assay type: functional; how it was run: as §2
[17] = system: Staphylococcus aureus; test: Minimum concentration required to prevent the growth of multiply resistant (MRSA) Staphylococcus aureus strain A0171; assay type: functional; how it was run: as §2
[18] = system: Listeria monocytogenes; test: Minimum concentration required to prevent the growth of Listeria monocytogenes strain A0182; assay type: functional; how it was run: as §3
[19] = system: Pseudomonas aeruginosa; test: Minimum concentration required to prevent the growth of Pseudomonas aeruginosa strain 28215; assay type: functional; how it was run: as §3
[20] = system: Staphylococcus aureus; test: Minimum concentration required to prevent the growth of multiply resistant (MRSA) Staphylococcus aureus strain A0170; assay type: functional; how it was run: as §2
[21] = system: Klebsiella oxytoca; test: Minimum concentration required to prevent the growth of cipro resistant (Cipro-R) Klebsiella oxytoca strain A3530
[22] = system: Staphylococcus aureus; test: Minimum concentration required to prevent the growth of nonresistant stock strain Staphylococcus aureus 29213 from American Type Culture Collection (ATCC)
[23] = system: Enterococcus faecalis; test: Minimum concentration required to prevent the growth of vancomycin resistant (VanA) Enterococcus faecalis strain A0401; assay type: functional; how it was run: as §2
[24] = system: Enterococcus faecium; test: Minimum concentration required to prevent the growth of vancomycin resistant (VanB) Enterococcus faecium strain A1087; assay type: functional; how it was run: as §2
[25] = system: Enterococcus faecalis; test: Minimum concentration required to prevent the growth of high level gentamicin and beta- lactamase resistant (HLGR, BLA+) Enterococcus faecalis strain A0089; assay type: functional; how it was run: as §2
[26] = system: Enterococcus faecalis; test: Minimum concentration required to prevent the growth of nonresistant stock strain Enterococcus faecalis 29212 from American Type Culture Collection (ATCC); assay type: functional; how it was run: as §2
[27] = system: Staphylococcus aureus; test: Minimum concentration required to prevent the growth of multiply resistant (MRSA) and cipro resistant (Cipro-R) Staphylococcus aureus strain A2800; assay type: functional; how it was run: as §2
[28] = system: Enterococcus faecium; test: Minimum concentration required to prevent the growth of nonresistant stock strain Enterococcus faecium 19434 from American Type Culture Collection (ATCC); assay type: functional; how it was run: as §3
[29] = system: Enterococcus faecalis; test: Minimum concentration required to prevent the growth of vancomycin resistant (VanB) Enterococcus faecalis strain A1079; assay type: functional; how it was run: as §2
[30] = system: Escherichia coli; test: Minimum concentration required to prevent the growth of cipro resistant (Cipro-R) Escherichia coli strain A3228; assay type: functional; how it was run: as §3
[31] = system: Staphylococcus epidermidis; test: Minimum concentration required to prevent the growth of multiply resistant Staphylococcus epidermidis (MRSE) and cipro resistant (Cipro-R) coag.-neg. Staph. A0247; assay type: functional; how it was run: as §2
[32] = system: Klebsiella oxytoca; test: Minimum concentration required to prevent the growth of cipro resistant (Cipro-R) Klebsiella oxytoca strain A3530; remark: listed apart in the source
[33] = system: Enterococcus faecium; test: Minimum concentration required to prevent the growth of vancomycin resistant (VanA) Enterococcus faecium strain A1745; assay type: functional; how it was run: as §2
[34] = system: Enterococcus faecium; test: Minimum concentration required to prevent the growth of vancomycin resistant (VanA) Enterococcus faecium strain A2320; assay type: functional; how it was run: as §2
[35] = system: Klebsiella oxytoca; test: Minimum concentration required to prevent the growth of cipro resistant (Cipro-I) Klebsiella oxytoca strain A3530; assay type: functional; how it was run: as §2
[36] = system: Staphylococcus epidermidis; test: as §1
[37] = system: Staphylococcus aureus; test: Minimum concentration required to prevent the growth of nonresistant stock strain Staphylococcus aureus 29213 from American Type Culture Collection (ATCC); remark: listed apart in the source
[38] = Enterococcus faecalis, read-out: MIC
[39] = Enterococcus faecium, read-out: MIC
[40] = Staphylococcus epidermidis, read-out: MIC
[41] = Klebsiella pneumoniae, read-out: MIC
[42] = Escherichia coli, read-out: MIC
[43] = Listeria monocytogenes, read-out: MIC
[44] = Staphylococcus aureus, read-out: MIC
[45] = Pseudomonas aeruginosa, read-out: MIC

Measured: MIC

O=C(O)c1cn(C2CC2)c2cc(N3CCN(CCCO[C@@H]4O[C@@H](CO)[C@@H](O)[C@H](O)[C@@H]4O)CC3)c(F)cc2c1=O
0.12 µg/mL: [5]
16 µg/mL: [9] | [10]; [39]
32 µg/mL: [4] | [24]; [39]
4 µg/mL: [3] | [6] | [15]; [38] | [17] | [19] | [20] | [22]
8 µg/mL: [1] | [2]; [38] | [7]; [38] | [14] | [18] | [23]; [38] | [25]; [38] | [26] | [29]
> 32 µg/mL: [8] | [11] | [12] | [13] | [16] | [21] | [27] | [28]; [39] | [30]

O=C(O)c1cn(C2CC2)c2cc(N3CCN(CCO[C@@H]4O[C@@H](CO)[C@@H](O)[C@H](O)[C@@H]4O)CC3)c(F)cc2c1=O
> 32 µg/mL: [31] | [4] | [9] | [11] | [12] | [13] | [14] | [16] | [18] | [21] | [23]; [38] | [25]; [38] | [27] | [28]; [39] | [30]
16 µg/mL: [3] | [7]; [38] | [15]; [38] | [22]
32 µg/mL: [1] | [2]; [38] | [6] | [19] | [26] | [29]
8 µg/mL: [17]
2 µg/mL: [5]
4 µg/mL: [20]

O=C(O)c1cn(C2CC2)c2cc(N3CCN(CCCO[C@@H]4O[C@@H](CO)[C@H](O)[C@H](O)[C@@H]4O)CC3)c(F)cc2c1=O
8 µg/mL: [3] | [20]
0.25 µg/mL: [5]
> 32 µg/mL: [31] | [4] | [9] | [11] | [12] | [13] | [16] | [21] | [27] | [28]; [39] | [30]
16 µg/mL: [6] | [7]; [38] | [15]; [38] | [17] | [19] | [22] | [26] | [29]
32 µg/mL: [1] | [2]; [38] | [14] | [18] | [23]; [38] | [25]; [38]

O=C(O)c1cn(C2CC2)c2cc(N3CCN(CCO[C@@H]4O[C@@H](CO)[C@H](O)[C@H](O)[C@@H]4O)CC3)c(F)cc2c1=O
1 µg/mL: [5]
> 32 µg/mL: [31] | [4] | [9] | [11] | [12] | [13] | [14] | [16] | [18] | [21] | [23]; [38] | [25]; [38] | [27] | [28]; [39] | [30]
32 µg/mL: [1] | [2]; [38] | [6] | [7]; [38] | [26] | [29]
16 µg/mL: [3] | [15]; [38] | [19]
8 µg/mL: [17] | [20] | [22]

O=C(O)c1cn(C2CC2)c2cc(N3CCN(C4OC(CO)C(O)C(O)C4O)CC3)c(F)cc2c1=O (stereo in doubt; form 1)
> 32 µg/mL: [31] | [33] | [13] | [16] | [34] | [27] | [30]
< 0.03 µg/mL: [5]
1 µg/mL: [1]; [40] | [4] | [6] | [26] | [29]
0.5 µg/mL: [3]; [40] | [7]; [38] | [15]; [38] | [17]; [44] | [20]; [44]
8 µg/mL: [32] | [12]; [42] | [28]; [39]
0.25 µg/mL: [19]; [45]
4 µg/mL: [10]; [39] | [24]; [39]
32 µg/mL: [11]; [42]
2 µg/mL: [2]; [38] | [9]; [41] | [14]; [43] | [18]; [43] | [23]; [38] | [25]; [38]

O=C(O)c1cn(C2CC2)c2cc(N3CCN(C4OC(CO)C(O)C(O)C4O)CC3)c(F)cc2c1=O (stereo in doubt; form 2)
1 µg/mL: [1] | [2] | [7] | [25]
0.5 µg/mL: [3] | [15] | [17] | [19] | [20]
8 µg/mL: [35] | [12] | [28]
32 µg/mL: [11]
4 µg/mL: [4]
> 32 µg/mL: [33]
2 µg/mL: [9] | [10] | [14] | [18] | [23]

O=C(O)c1cn(C2CC2)c2cc(N3CCN(C4OC(CO)C(O)C(O)C4O)CC3)c(F)cc2c1=O (stereo in doubt; form 3)
2 µg/mL: [14] | [18]
1 µg/mL: [1] | [15]
> 32 µg/mL: [31] | [33] | [13] | [16] | [27] | [30]
0.5 µg/mL: [3] | [17] | [19] | [20]
8 µg/mL: [35] | [12] | [28]
32 µg/mL: [11]
< 0.03 µg/mL: [5]
4 µg/mL: [4] | [9] | [10] | [24]

Cl.O=C(O)c1cn(C2CC2)c2cc(N3CCNCC3)c(F)cc2c1=O [CIPROFLOXACIN HYDROCHLORIDE]
0.5 µg/mL: [3] | [3]; [40] | [15] | [15]; [38] | [17] | [17]; [44] | [37] | [20] | [22]
2 µg/mL: [9] | [9]; [41] | [10] | [10]; [39] | [23]; [38] | [25]; [38]
0.25 µg/mL: [20]; [44]
8 µg/mL: [28] | [28]; [39]
1 µg/mL: [1] | [36] | [2]; [38] | [4]; [45] | [6] | [7]; [38] | [14] | [14]; [43] | [18] | [18]; [43] | [23] | [25] | [26] | [29]
4 µg/mL: [24] | [24]; [39]

Source: ChEMBL document CHEMBL1132401, “Glycosylation of fluoroquinolones through direct and oxygenated polymethylene linkages as a sugar-mediated active transport system for antimicrobials” (1999)
